Measurements from ChEMBL document CHEMBL5357066, “Development of Novel Membrane Disrupting Lipoguanidine Compounds Sensitizing Gram-Negative Bacteria to Antibiotics” (ACS Med Chem Lett, 2024).
≈ marks a conversion by molar mass, not a printed value.

These molecules were tested on Klebsiella pneumoniae (assay: Antibacterial activity against Klebsiella pneumoniae M6 assessed as bacterial growth inhibition incubated for overnight by microbroth dilution method).

SMILES | MIC [µg/mL]
CCCCCCCC/C=C\CCCCCCCCNC(=N)NCCCCNC(=N)N | 16 (≈ 37.9 µM)

Each molecule was assayed on Pseudomonas aeruginosa (assay: Antibacterial activity against Pseudomonas aeruginosa NCTC 13437 assessed as bacterial growth inhibition incubated for overnight by microbroth dilution method).
Type: functional
Method in brief: (§1)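 Broth microdilution in Tryptic Soy Broth. DMSO stocks were diluted in TSB as 2-fold series. Overnight TSB cultures were back-diluted to OD 0.01 and mixed 1:1 with compound. Incubation was overnight at 37 °C. MIC was the lowest concentration without visible growth (<0.1 OD600). DMSO vehicle was checked at equivalent concentrations.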

SMILES | MIC [µg/mL]
CCCCCCCC/C=C\CCCCCCCCNC(=N)NCCCCNC(=N)N | > 128

What follows are molecules tested on Acinetobacter baumannii (assay: Synergistic antibacterial activity against Acinetobacter baumannii ATCC 17978 assessed as rifampicin MIC at <=0.25 times MIC incubated for overnight by microbroth dilution checkerboard assay).
Type: functional
Method in brief: (§2)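 Checkerboard microdilution under MIC conditions (TSB, overnight, 37 °C). Two-fold series of each agent were combined on one plate before bacteria were added, and single-agent MICs were measured on the same plate. FIC = sum of combination MIC/alone MIC for each agent, taken from the most synergistic well. Three independent repeats, mean ± SD. ≤0.5 was taken as strong synergy and 0.5–<1 as weak.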

SMILES | MIC [µg/mL]
CCCCCCCC/C=C\CCCCCCCCNC(=N)NCCCCNC(=N)N | ≤ 0.125

The molecules below were run on Pseudomonas aeruginosa (assay: Antibacterial activity against Pseudomonas aeruginosa PAO1 assessed as bacterial growth inhibition incubated for overnight by microbroth dilution method).
Type: functional
Method in brief: as §1

SMILES | MIC [µg/mL]
CCCCCCCC/C=C\CCCCCCCCNC(=N)NCCCCNC(=N)N | 128 (≈ 303 µM)

These molecules were tested on Staphylococcus aureus (assay: Antibacterial activity against methicillin resistant Staphylococcus aureus USA 300 assessed as bacterial growth inhibition incubated for overnight by microbroth dilution method).
Type: functional
Method in brief: (§3)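 Microbroth dilution in Tryptic Soy Broth. DMSO stocks were diluted in TSB as 2-fold series. Overnight TSB cultures were back-diluted to OD 0.01 and mixed 1:1 with compound. Incubation was overnight at 37 °C. MIC is the lowest concentration with no visible growth (<0.1 OD600). DMSO at equivalent concentrations was checked.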

SMILES | MIC [µg/mL]
CCCCCCCC/C=C\CCCCCCCCNC(=N)NCCCCNC(=N)N | 2 (≈ 4.73 µM)

These molecules were tested on Escherichia coli (assay: Antibacterial activity against Escherichia coli NCTC 12923 assessed as bacterial growth inhibition incubated for overnight by microbroth dilution method).
Type: functional
Method in brief: as §1

SMILES | MIC [µg/mL]
CCCCCCCC/C=C\CCCCCCCCNC(=N)NCCCCNC(=N)N | 8 (≈ 18.9 µM)

What follows are molecules tested on Enterococcus faecalis (assay: Antibacterial activity against vancomycin resistant Enterococcus faecalis NCTC 12201 assessed as bacterial growth inhibition incubated for overnight by microbroth dilution method).
Type: functional
Method in brief: as §3

SMILES | MIC [µg/mL]
CCCCCCCC/C=C\CCCCCCCCNC(=N)NCCCCNC(=N)N | 2 (≈ 4.73 µM)

What follows are molecules tested on Pseudomonas aeruginosa (assay: Synergistic antibacterial activity against Pseudomonas aeruginosa PAO1 assessed as fold change in rifampicin MIC at <=0.25 times MIC incubated for overnight by microbroth dilution checkerboard assay relative to rifampicin alone).
Type: functional
Method in brief: (§4)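 Checkerboard microdilution in Tryptic Soy Broth, run like the MIC assay. Overnight TSB cultures were back-diluted to OD 0.01 and added 1:1 to the combined two-fold series of both agents, then incubated overnight at 37 °C. Growth/no-growth was called at <0.1 OD600. MICs alone were read on the same plates. FIC index came from the most synergistic well; three independent repeats, mean ± SD.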

SMILES | fold change (FC)
CCCCCCCC/C=C\CCCCCCCCNC(=N)NCCCCNC(=N)N | 0

Each molecule was assayed on Acinetobacter baumannii (assay: Antibacterial activity against Acinetobacter baumannii AYE assessed as bacterial growth inhibition incubated for overnight by microbroth dilution method).
Type: functional
Method in brief: as §1

SMILES | MIC [µg/mL]
CCCCCCCC/C=C\CCCCCCCCNC(=N)NCCCCNC(=N)N | 32 (≈ 75.7 µM)

What follows are molecules tested on Klebsiella pneumoniae (assay: Synergistic antibacterial activity against Klebsiella pneumoniae NCTC 13368 assessed as rifampicin MIC at <=0.25 times MIC incubated for overnight by microbroth dilution checkerboard assay).
Type: functional
Method in brief: as §2

SMILES | MIC [µg/mL]
CCCCCCCC/C=C\CCCCCCCCNC(=N)NCCCCNC(=N)N | ≤ 0.125

The molecules below were run on Klebsiella pneumoniae (assay: Synergistic antibacterial activity against […] Klebsiella pneumoniae M6 assessed as rifampicin MIC at <=0.25 times MIC incubated for overnight by microbroth dilution checkerboard assay).
Type: functional
Method in brief: (§5)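 Checkerboard run under the MIC conditions (TSB, overnight, 37 °C). Antibiotic and lipoguanidine 2-fold series were combined on one plate before bacteria were added. Growth/no-growth was scored as for the MIC (<0.1 OD600). Single-agent MICs were measured on the same plates. Three independent repeats were done.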

SMILES | MIC [µg/mL]
CCCCCCCC/C=C\CCCCCCCCNC(=N)NCCCCNC(=N)N | 2

The molecules below were run on Staphylococcus aureus (assay: Antibacterial activity against methicillin resistant Staphylococcus aureus NCTC 13616 assessed as bacterial growth inhibition incubated for overnight by microbroth dilution method).
Type: functional
Method in brief: as §3

SMILES | MIC [µg/mL]
CCCCCCCC/C=C\CCCCCCCCNC(=N)NCCCCNC(=N)N | 2 (≈ 4.73 µM)

These molecules were tested on Escherichia coli (assay: Synergistic antibacterial activity against Escherichia coli NCTC 12923 assessed as fold change in rifampicin MIC at <=0.25 times MIC incubated for overnight by microbroth dilution checkerboard assay relative to rifampicin alone).
Type: functional
Method in brief: as §2

SMILES | fold change (FC)
CCCCCCCC/C=C\CCCCCCCCNC(=N)NCCCCNC(=N)N | 0

Each molecule was assayed on Acinetobacter baumannii (assay: Synergistic antibacterial activity against Acinetobacter baumannii AYE assessed as rifampicin MIC at <=0.25 times MIC incubated for overnight by microbroth dilution checkerboard assay).
Type: functional
Method in brief: as §2

SMILES | MIC [µg/mL]
CCCCCCCC/C=C\CCCCCCCCNC(=N)NCCCCNC(=N)N | ≤ 0.125

Each molecule was assayed on Enterococcus faecium (assay: Antibacterial activity against vancomycin resistant Enterococcus faecium NCTC 12204 assessed as bacterial growth inhibition incubated for overnight by microbroth dilution method).
Type: functional
Method in brief: as §3

SMILES | MIC [µg/mL]
CCCCCCCC/C=C\CCCCCCCCNC(=N)NCCCCNC(=N)N | 2 (≈ 4.73 µM)

Each molecule was assayed on Escherichia coli (assay: Synergistic antibacterial activity against Escherichia coli NCTC 12923 assessed as rifampicin MIC at <=0.25 times MIC incubated for overnight by microbroth dilution checkerboard assay).
Type: functional
Method in brief: as §2

SMILES | MIC [µg/mL]
CCCCCCCC/C=C\CCCCCCCCNC(=N)NCCCCNC(=N)N | 8

The molecules below were run on Acinetobacter baumannii (assay: Antibacterial activity against Acinetobacter baumannii ATCC 17978 assessed as bacterial growth inhibition incubated for overnight by microbroth dilution method).
Type: functional
Method in brief: as §1

SMILES | MIC [µg/mL]
CCCCCCCC/C=C\CCCCCCCCNC(=N)NCCCCNC(=N)N | 8 (≈ 18.9 µM)

What follows are molecules tested on Acinetobacter baumannii (assay: Synergistic antibacterial activity against Acinetobacter baumannii AYE assessed as bacterial growth inhibition incubated for overnight in presence of PBMN by microbroth dilution method relative to control).
Type: functional
Method in brief: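 Adapted broth microdilution in TSB. The test compound was in a 2-fold dilution series, with PMBN added at a fixed 30 µg/mL. Bacteria at OD 0.02 were added, and plates were incubated overnight at 37 °C. Growth/no growth was read as for the MIC (<0.1 OD600).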

SMILES | inhibition (INH) [%]
CCCCCCCC/C=C\CCCCCCCCNC(=N)NCCCCNC(=N)N | <20

These molecules were tested on Staphylococcus aureus (assay: Antibacterial activity against methicillin sensitive Staphylococcus aureus 1199B assessed as bacterial growth inhibition incubated for overnight by microbroth dilution method).
Type: functional
Method in brief: as §3

SMILES | MIC [µg/mL]
CCCCCCCC/C=C\CCCCCCCCNC(=N)NCCCCNC(=N)N | 2 (≈ 4.73 µM)

These molecules were tested on Staphylococcus aureus (assay: Antibacterial activity against methicillin sensitive Staphylococcus aureus ATCC 9144 assessed as bacterial growth inhibition incubated for overnight by microbroth dilution method).
Type: functional
Method in brief: as §3

SMILES | MIC [µg/mL]
CCCCCCCC/C=C\CCCCCCCCNC(=N)NCCCCNC(=N)N | 4 (≈ 9.46 µM)

These molecules were tested on Pseudomonas aeruginosa (assay: Synergistic antibacterial activity against Pseudomonas aeruginosa PAO1 assessed as rifampicin MIC at <=0.25 times MIC incubated for overnight by microbroth dilution checkerboard assay).
Type: functional
Method in brief: as §4

SMILES | MIC [µg/mL]
CCCCCCCC/C=C\CCCCCCCCNC(=N)NCCCCNC(=N)N | 16

The molecules below were run on Acinetobacter baumannii (assay: Synergistic antibacterial activity against Acinetobacter baumannii ATCC 17978 assessed as fold change in rifampicin MIC at <=0.25 times MIC incubated for overnight by microbroth dilution checkerboard assay relative to rifampicin alone).
Type: functional
Method in brief: as §2

SMILES | fold change (FC)
CCCCCCCC/C=C\CCCCCCCCNC(=N)NCCCCNC(=N)N | >=4

What follows are molecules tested on Enterococcus faecalis (assay: Antibacterial activity against vancomycin sensitive Enterococcus faecalis NCTC 775 assessed as bacterial growth inhibition incubated for overnight by microbroth dilution method).

SMILES | MIC [µg/mL]
CCCCCCCC/C=C\CCCCCCCCNC(=N)NCCCCNC(=N)N | 2 (≈ 4.73 µM)

What follows are molecules tested on Pseudomonas aeruginosa (assay: Synergistic antibacterial activity against Pseudomonas aeruginosa NCTC 13437 assessed as fold change in rifampicin MIC at <=0.25 times MIC incubated for overnight by microbroth dilution checkerboard assay relative to rifampicin alone).
Type: functional
Method in brief: as §4

SMILES | fold change (FC)
CCCCCCCC/C=C\CCCCCCCCNC(=N)NCCCCNC(=N)N | 0

The molecules below were run on Klebsiella pneumoniae (assay: Synergistic antibacterial activity against Klebsiella pneumoniae NCTC 13368 assessed as fold change in rifampicin MIC at <=0.25 times MIC incubated for overnight by microbroth dilution checkerboard assay relative to rifampicin alone).
Type: functional
Method in brief: as §5

SMILES | fold change (FC)
CCCCCCCC/C=C\CCCCCCCCNC(=N)NCCCCNC(=N)N | >=4

These molecules were tested on Acinetobacter baumannii (assay: Synergistic antibacterial activity against Acinetobacter baumannii AYE assessed as fold change in rifampicin MIC at <=0.25 times MIC incubated for overnight by microbroth dilution checkerboard assay relative to rifampicin alone).
Type: functional
Method in brief: as §2

SMILES | fold change (FC)
CCCCCCCC/C=C\CCCCCCCCNC(=N)NCCCCNC(=N)N | >=4

The molecules below were run on Klebsiella pneumoniae (assay: Antibacterial activity against ESBL Klebsiella pneumoniae NCTC 13368 assessed as bacterial growth inhibition incubated for overnight by microbroth dilution method).

SMILES | MIC [µg/mL]
CCCCCCCC/C=C\CCCCCCCCNC(=N)NCCCCNC(=N)N | 128 (≈ 303 µM)

What follows are molecules tested on Pseudomonas aeruginosa (assay: Synergistic antibacterial activity against Pseudomonas aeruginosa NCTC 13437 assessed as rifampicin MIC at <=0.25 times MIC incubated for overnight by microbroth dilution checkerboard assay).
Type: functional
Method in brief: as §4

SMILES | MIC [µg/mL]
CCCCCCCC/C=C\CCCCCCCCNC(=N)NCCCCNC(=N)N | 16
